Source: ChEMBL document CHEMBL1144512, “Synthesis and trypanocidal activity of ent-kaurane glycosides” (2007)
The source made the active and inactive calls. The calls are words filed in the database; no cut-off is given here.

Experiments:
[1] = test system: Trypanosoma cruzi; experiment: Trypanocidal activity against blood stream Trypanosoma cruzi Y trypomastigotes assessed as parasite lysis at 5 mM relative to control; format: functional
In short: (§1)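 Infected blood with Y-strain bloodstream trypomastigotes was exposed to compound in 1% DMSO plus TCM199 at final 0.31–5.0 mM. Tubes were incubated 24 h at 4C. An aliquot was examined microscopically and parasites counted. Activity was calculated as percent parasite reduction versus negative control (1% DMSO + TCM199). DMSO and gentian violet control tubes were run in parallel.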

[2] = test system: Trypanosoma cruzi; experiment: Trypanocidal activity against Trypanosoma cruzi Y blood stream trypomastigotes assessed as parasite lysis at 1.25 mM relative to control; format: functional; in short: as §1
[3] = test system: Trypanosoma cruzi; experiment: Trypanocidal activity against Trypanosoma cruzi Y blood stream trypomastigotes assessed as parasite lysis at 2.50 mM relative to control; format: functional; in short: as §1
[4] = test system: Trypanosoma cruzi; experiment: Trypanocidal activity against Trypanosoma cruzi Y blood stream trypomastigotes assessed as parasite lysis at 0.63 mM relative to control; format: functional; in short: as §1
[5] = test system: Trypanosoma cruzi; experiment: Trypanocidal activity against Trypanosoma cruzi Y blood stream trypomastigotes assessed as parasite lysis at 0.31 mM relative to control; format: functional; in short: as §1
[6] = test system: Blood; experiment: Induction of total haemolysis in Albino mouse blood infected with Trypanosoma cruzi Y at 1.25 mM; format: functional, tissue-based
In short: (§2)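 Erythrocyte lysis was scored in the in vitro trypomastigote tubes as partial or total haemolysis. Infected blood (0.2 mL) was mixed with compound in 1% DMSO plus TCM199 at final 0.31, 0.63, 1.25, 2.50 and 5.0 mM. Tubes were incubated 24 h at 4C and examined microscopically.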

[7] = test system: Blood; experiment: Induction of total haemolysis in Albino mouse blood infected with Trypanosoma cruzi Y at 5 mM; format: functional, tissue-based; in short: as §2
[8] = test system: Blood; experiment: Induction of total haemolysis in Albino mouse blood infected with Trypanosoma cruzi Y at 2.5 mM; format: functional, tissue-based; in short: as §2
[9] = test system: Trypanosoma cruzi; experiment: Trypanocidal activity in Swiss albino mouse inoculated with Trypanosoma cruzi Y blood trypomastigotes assessed as parasitaemia reduction administered after 7th day of inoculation at 250 mg/kg, po after 4 hrs relative to control; format: functional; design: scale not given: the % may be the effect or the level left
In short: (§3)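 Male Swiss albino mice (18–20 g, 30 days old) were infected ip with 5×10^4 Y-strain blood trypomastigotes. At peak parasitaemia (day 7), a single oral 250 mg/kg dose in DMSO 0.1 mL plus LIT 0.9 mL was given. Circulating parasites were counted microscopically before and 4 and 6 h after dosing. Percent reduction was taken versus pre-treatment count, with three mice per group, mean ± SD, and Split-Plot test.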

[10] = test system: Trypanosoma cruzi; experiment: Trypanocidal activity in Swiss albino mouse inoculated with Trypanosoma cruzi Y blood trypomastigotes assessed as parasitaemia reduction administered after 7th day of inoculation at 250 mg/kg, po after 6 hrs relative to control; format: functional; design: scale not given: the % may be the effect or the level left; in short: as §3

Structure (SMILES) | Activity [1] [%] | Activity [2] [%] | Activity [3] [%] | Activity [4] [%] | Activity [5] [%] | Activity [6] | Activity [7] | Activity [8] | Activity [9] [%] | Activity [10] [%]
C=C1C[C@@]23CCC4[C@](C)(CO[C@@H]5O[C@@H](CO)[C@H](O)[C@@H](O)[C@@H]5OC(C)=O)CCC[C@@]4(C)C2CC[C@@H]1C3 (stereo partly specified) | 56 | 0 | 0 | – | – | – | – | – | – | –
C=C1C[C@@]23CC[C@H]4[C@@](C)(CCC[C@@]4(C)C(=O)O)[C@@H]2CC[C@@H]1C3 [KAURENOIC ACID] | 100 | 100 | 100 | 90 | 0 | Active | Active | Active | – | –
COC(=O)[C@]1(C)CCC[C@@]2(C)C3CC[C@@H]4C[C@@]3(CCC21)C[C@@H]4CO (stereo partly specified) | 100 | – | 100 | 94 | 45 | – | – | – | – | –
CN(C)c1ccc(C(=C2C=CC(=[N+](C)C)C=C2)c2ccc(N(C)C)cc2)cc1.[Cl-] [GENTIAN VIOLET] | – | 100 | 100 | 100 | 67 | – | – | – | – | –
O=C(Cn1ccnc1[N+](=O)[O-])NCc1ccccc1 [BENZNIDAZOLE] | – | – | – | – | – | – | – | – | 91.7 | 92.6
C=C1C[C@@]23CCC4[C@@](C)(CCC[C@@]4(C)C(=O)OC)C2CC[C@@H]1C3 (stereo partly specified) | 100 | 88 | 100 | 48 | 45 | – | – | – | 56.5 | 51.5
C=C1C[C@@]23CC[C@@H]4[C@](C)(CO)CCC[C@@]4(C)[C@@H]2CC[C@H]1C3 | 100 | 66 | 72 | – | – | – | – | – | – | –
